From ChEMBL document CHEMBL4811241, “Revisiting Pyrazolo[3,4-d]pyrimidine Nucleosides as Anti-Trypanosoma cruzi and Antileishmanial Agents” (J Med Chem, 2021)

How the values were obtained:
[1] = Selectivity index, ratio of CC50 for human MRC-5 SV2 cells to IC50 for antitrypanosomal activity against nifurtimox-sensitive Trypanosoma cruzi Tulahuen CL2 infected in human MRC-5 SV2 cells; format: toxicity, cell-based; conditions: read-out: Ratio CC50/IC50
Method in brief: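 Ratio of MRC-5SV2 CC50 (3-day resazurin assay) to IC50 against T. cruzi amastigotes in MRC-5SV2 cells (7-day CPRG assay).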

Leishmania infantum = assay: Antileishmanial activity against amastigote form of Leishmania infantum MHOM/MA(BE)/67 infected in Swiss mouse peritoneal macrophages assessed as reduction in parasite growth treated at 2 hrs post-infection and measured after 5 days by Giemsa staining based microscopic analysis; format: functional, organism-based; conditions: MHOM/MA(BE)/67, Peritoneal macrophage
Method in brief: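 Swiss mouse peritoneal macrophages, harvested after 2-day potato-starch stimulation, infected 48 h after plating; compounds added 2 h post-infection.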

CYP450 [2] = assay: Metabolic stability of the compound in mouse liver microsomes S9 fraction assessed as CYP450-mediated metabolism by measuring parent compound remaining at 5 uM measured after 15 mins in presence of NADPH by UPLC-MS analysis; format: ADME, subcellular; conditions: read-out: Stabilty
Method in brief: (§1)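 Compound at 5 μM with 0.5 mg/mL male mouse or pooled human liver microsomes in potassium phosphate buffer; reaction started with 1 mM NADPH. Samples taken at 0, 15, 30 and 60 min and quenched in cold acetonitrile with internal standard. Parent remaining quantified by UPLC-MS/MS in MRM mode and given as % of the 0 min value.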

CYP450 [3] = molecular target: CYP450 (Homo sapiens, UniProt P04798+P05177+P05181+P08684+P10632+P10635+P11509+P11712+P13584+P20813+P20815+P20853+P24462+P24903+P33260+P33261+P51589+P78329+P98187+Q02928+Q08477+Q16678+Q16696+Q5TCH4+Q6VVX0+Q7Z449+Q8TAV3+Q96SQ9+Q9HB55); assay: Metabolic stability of the compound in human liver microsomes S9 fraction assessed as CYP450-mediated metabolism by measuring parent compound remaining at 5 uM measured after 30 mins in presence of NADPH by UPLC-MS analysis; format: ADME, subcellular; conditions: read-out: Stabilty; method in brief: as §1
UGT [4] = assay: Metabolic stability of the compound in mouse liver microsomes S9 fraction assessed as UGT-mediated metabolism by measuring parent compound remaining at 5 uM measured after 15 mins in presence of UDPGA by UPLC-MS analysis; format: ADME, subcellular; conditions: read-out: Stabilty
Method in brief: (§2)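 Compound at 5 μM with 0.5 mg/mL male mouse or pooled human liver microsomes; reaction started with 2 mM UDPGA. Sampled at 0, 15, 30 and 60 min and quenched in cold acetonitrile with internal standard. Parent remaining measured by UPLC-MS/MS (MRM) as % of the 0 min value.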

UGT [5] = assay: Metabolic stability of the compound in mouse liver microsomes S9 fraction assessed as UGT-mediated metabolism by measuring parent compound remaining at 5 uM measured after 30 mins in presence of UDPGA by UPLC-MS analysis; format: ADME, subcellular; conditions: read-out: Stabilty; method in brief: as §2
UGT [6] = assay: Metabolic stability of the compound in mouse liver microsomes S9 fraction assessed as UGT-mediated metabolism by measuring parent compound remaining at 5 uM measured after 60 mins in presence of UDPGA by UPLC-MS analysis; format: ADME, subcellular; conditions: read-out: Stabilty; method in brief: as §2
UGT [7] = molecular target: UGT (Homo sapiens, UniProt O60656+O75310+O75795+P06133+P0DTE4+P0DTE5+P16662+P19224+P22309+P22310+P35503+P35504+P36537+P54855+Q6UWM9+Q9BY64+Q9HAW7+Q9HAW8+Q9HAW9); assay: Metabolic stability of the compound in human liver microsomes S9 fraction assessed as UGT-mediated metabolism by measuring parent compound remaining at 5 uM measured after 60 mins in presence of UDPGA by UPLC-MS analysis; format: ADME, subcellular; conditions: read-out: Stabilty; method in brief: as §2
[8] = Toxicity in Swiss webster mouse infected with Trypanosoma cruzi Y trypomastigotes assessed as animal survival at 0.25 mg/kg, po bid for 5 days treatment started at 6 days post-infection and measured at 34 days post-infection; format: organism-based; conditions: in vivo, 696 h, time 29 day
Method in brief: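 Male Swiss Webster mice (18−20 g, 4−5 weeks) were infected i.p. with 10⁴ Y-strain bloodstream trypomastigotes from a donor mouse. Only mice with detectable parasitemia were treated, in groups of six. Oral gavage was given on days 6–10 post-infection, b.i.d. or q.d. as listed, in 10% Tween 80 vehicle, freshly prepared. Infected vehicle controls were included. Mortality was checked daily to 34 dpi as cumulative percentage.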

Trypanosoma cruzi [9] = assay: Antitrypanosomal activity against Trypanosoma cruzi Y bloodstream trypomastigotes assessed as inhibition of parasite growth incubated for 24 hrs by light microscopy; format: functional, organism-based
Trypanosoma cruzi [10] = assay: Antitrypanosomal activity against intracellular amastigote form of Trypanosoma cruzi Y infected in Swiss Webster mouse cardiomyocytes assessed as inhibition of parasite growth incubated for 48 hrs by Giemsa staining based microscopic analysis; format: functional, organism-based; conditions: Cardiac muscle cell
Method in brief: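 Primary 2D mouse embryo cardiac cell cultures, infected for 24 h, then washed and exposed for 48 h at 37 °C to a serial dilution. Cells fixed and stained with Giemsa; infected cells and parasites per infected cell scored in 200 host cells. Activity expressed from the inhibition index; two independent experiments run in duplicate.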

[11] = Selectivity index, ratio of LC50 for cytotoxicity against Swiss Webster mouse 2D cardiomyocytes to IC50 for antitrypanosomal activity against intracellular amastigote form of Trypanosoma cruzi Y infected in Swiss Webster mouse cardiomyocytes; format: toxicity, cell-based; conditions: read-out: Ratio LC50/IC50
Method in brief: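 Ratio of cardiac-cell CC₅₀ to Y-strain amastigote IC₅₀. Cardiac cultures were infected after 24 h plating for 24 h with bloodstream trypomastigotes (10:1 parasite/host). After washing, cells were treated 48 h at 37 °C with a serial dilution. Cells were then Giemsa-stained, with infection and parasites per cell scored in 200 cells. Two independent experiments were run in duplicate.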

Trypanosoma cruzi [12] = assay: Antitrypanosomal activity against nifurtimox-sensitive Trypanosoma cruzi Tulahuen CL2 infected in Swiss mouse peritoneal macrophages assessed as inhibition of parasite growth measured after 7 days in presence of ABC transporter inhibitor, cyclosporine A by spectrophotometric analysis; format: functional, organism-based; conditions: Tulahuen CL2, Peritoneal macrophage, 168 h
Method in brief: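 Macrophage-hosted 7-day assay read with CPRG at 540 nm, with compound given together with an ABC transporter inhibitor: cyclosporine A 2 μM, probenecid 700 μM or verapamil 8 μM. IC50 from % reduction versus infected controls.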

Q: With `Nc1ncnc2c1c(-c1ccc(Cl)cc1)nn2[C@@H]1O[C@H](CO)[C@@H](O)[C@H]1O` as the molecule, how does the selectivity ratio [1] read?
A: The selectivity ratio was over 197.

Q: And the IC50 (Leishmania infantum)?
A: The IC50 was over 64 µM.

Q: What about the remaining at 0.25 h, 5 µM (CYP450 [2]) of the same molecule?
A: Its remaining at 0.25 h, 5 µM is 103%.

Q: And the remaining at 0.5 h, 5 µM (CYP450 [3])?
A: Its remaining at 0.5 h, 5 µM is 101%.

Q: And the remaining at 0.25 h, 5 µM (UGT [4])?
A: Its remaining at 0.25 h, 5 µM is 103%.

Q: And the remaining at 0.5 h, 5 µM (UGT [5])?
A: The remaining at 0.5 h, 5 µM was 115%.

Q: And the remaining at 1 h, 5 µM (UGT [6])?
A: The remaining at 1 h, 5 µM was 115%.

Q: And the remaining at 1 h, 5 µM (UGT [7])?
A: The remaining at 1 h, 5 µM was 104%.

Q: And the Activity [8]?
A: The Activity was “Toxic”.

Q: What about the IC50 (Trypanosoma cruzi [9]) of the same molecule?
A: Its IC50 is over 81 µM.

Q: What about the IC50 (Trypanosoma cruzi [10]) of the same molecule?
A: Its IC50 is 0.26 µM.

Q: And the selectivity ratio [11]?
A: The selectivity ratio was over 1900.

Q: And the IC50 (Trypanosoma cruzi [12])?
A: Its IC50 is over 64 µM.
